From ChEMBL document CHEMBL1125276 (J Med Chem, 1991)

Experiments:
Tubulin = assay: The compound tested for the inhibition of tubulin polymerization.; type: functional
How it was run: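 Tubulin was partially purified from dog brain by polymerization/depolymerization cycles and used at 0.5 mg/mL. Compounds were added in DMSO (10 µL per 500 µL reaction) at 10^-6 to 10^-9 M, with DMSO-only controls. Polymerization was followed by turbidity at 350 nm. Rates from two separate experiments were plotted against concentration, and IC50 was read graphically.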

L1210 = assay: Tested for the inhibition of L1210 cell proliferation.; type: functional, cell-based; conditions: Mus musculus
How it was run: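 L1210 cells were grown in RPMI 1640 with 10% FCS, 2 mM L-glutamine and 10 mM HEPES (pH 7.4). Exponential-phase cells (10^5 cells/mL) were exposed for 24 h to 5 drug concentrations in triplicate, then pulsed 3 h with 0.5 µCi/mL [3H]thymidine. Cells were harvested onto filters and counted. IC50 is 50% inhibition of incorporation versus untreated cells, given as the mean of 2–5 independent experiments.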

P388 [1] = assay: Compound was tested for T/C range at optimal dose of 40.0 mg/kg for antitumor activity against P388 leukemia cells in mice.; type: functional, Mus musculus
P388 [2] = assay: Long-term survivors (LTS) for 60 days at optimal dose of 40.0 mg/kg for antitumor activity against P388 leukemia cells in 6 mice.; type: functional, Mus musculus
P388 [3] = assay: Compound was tested for T/C range at optimal dose of 20.0 mg/kg for antitumor activity against P388 leukemia cells in mice.; type: functional, Mus musculus
P388 [4] = assay: Long-term survivors (LTS) for 60 days at optimal dose of 20.0 mg/kg for antitumor activity against P388 leukemia cells in 5 mice; type: functional, Mus musculus
P388 [5] = assay: Compound was tested for T/C range at optimal dose of 0.15 mg/kg for antitumor activity against P388 leukemia cells in mice; value ranges from 168-600; type: functional, Mus musculus
P388 [6] = assay: Long-term survivors (LTS) for 60 days at optimal dose of 0.15 mg/kg for antitumor activity against P388 leukemia cells in 25 mice.; type: functional, Mus musculus
P388 [7] = assay: Compound was tested for T/C range at optimal dose of 3.0 mg/kg for antitumor activity against P388 leukemia cells in mice.; type: functional, Mus musculus
P388 [8] = assay: Long-term survivors (LTS) for 60 days at optimal dose of 3.0 mg/kg for antitumor activity against P388 leukemia cells in 6 mice.; type: functional, Mus musculus
P388 [9] = assay: Long-term survivors (LTS) for 60 days at optimal dose of 1.00 mg/kg for antitumor activity against P388 leukemia cells in 6 mice.; type: functional, Mus musculus
P388 [10] = assay: Compound was tested for T/C range at optimal dose of 1.00 mg/kg for antitumor activity against P388 leukemia cells in mice.; type: functional, Mus musculus
P388 [11] = assay: Compound was tested for T/C range at optimal dose of 12.00 mg/kg for antitumor activity against P388 leukemia cells in mice.; type: functional, Mus musculus
P388 [12] = assay: Long-term survivors (LTS) for 60 days at optimal dose of 12.00 mg/kg for antitumor activity against P388 leukemia cells in 5 mice.; type: functional, Mus musculus
P388 [13] = assay: Long-term survivors (LTS) for 60 days at optimal dose of 100 mg/kg for antitumor activity against P388 leukemia cells in 54 mice.; type: functional, Mus musculus
P388 [14] = assay: Compound was tested for T/C range at optimal dose of 100 mg/kg for antitumor activity against P388 leukemia cells in mice; value ranges from 150-285; type: functional, Mus musculus
P388 [15] = assay: Long-term survivors (LTS) for 60 days at optimal dose of 1.00 mg/kg for antitumor activity against P388 leukemia cells in 5 mice.; type: functional, Mus musculus
P388 [16] = assay: Compound was tested for T/C range at optimal dose of 0.5 mg/kg for antitumor activity against P388 leukemia cells in mice; value ranges from 160-447; type: functional, Mus musculus
P388 [17] = assay: Long-term survivors (LTS) for 60 days at optimal dose of 0.5 mg/kg for antitumor activity against P388 leukemia cells in 54 mice.; type: functional, Mus musculus
P388 [18] = assay: Long-term survivors (LTS) for 60 days at optimal dose of 0.5 mg/kg for antitumor activity against P388 leukemia cells in 96 mice.; type: functional, Mus musculus
P388 [19] = assay: Compound was tested for T/C range at optimal dose of 0.5 mg/kg for antitumor activity against P388 leukemia cells in mice; value ranges from 151-480; type: functional, Mus musculus
P388 [20] = assay: Compound was tested for T/C range at optimal dose of 3.0 mg/kg for antitumor activity against P388 leukemia cells in mice; value ranges from 165-181; type: functional, Mus musculus
P388 [21] = assay: Long-term survivors (LTS) for 60 days at optimal dose of 3.0 mg/kg for antitumor activity against P388 leukemia cells in 15 mice.; type: functional, Mus musculus
P388 [22] = assay: Long-term survivors (LTS) for 60 days at optimal dose of 5.00 mg/kg for antitumor activity against P388 leukemia cells in 12 mice.; type: functional, Mus musculus
P388 [23] = assay: Compound was tested for T/C range at optimal dose of 5.00 mg/kg for antitumor activity against P388 leukemia cells in mice; value ranges from 149-224; type: functional, Mus musculus
P388 [24] = assay: Long-term survivors (LTS) for 60 days at optimal dose of 1.00 mg/kg for antitumor activity against P388 leukemia cells in 12 mice.; type: functional, Mus musculus
P388 [25] = assay: Compound was tested for T/C range at optimal dose of 1.00 mg/kg for antitumor activity against P388 leukemia cells in mice; value ranges from 234-302; type: functional, Mus musculus

CCOP(=O)(OCC)[C@@H](Cc1c[nH]c2ccccc12)NC(=O)[C@@]1(O)[C@H](O)[C@]2(CC)C=CCN3CC[C@@]4(c5cc([C@@]6(C(=O)OC)C[C@@H]7CN(CCc8c6[nH]c6ccccc86)C[C@](O)(CC)C7)c(OC)cc5N(C)[C@@H]14)[C@@H]32
IC50 (Tubulin): 100 nM
IC50 (L1210): 36.7 nM
T/C (P388 [1]): 197%
LTS (P388 [2]): 0

CCOP(=O)(OCC)[C@@H](Cc1ccccc1)NC(=O)[C@@]1(O)[C@H](O)[C@]2(CC)C=CCN3CC[C@@]4(c5cc([C@@]6(C(=O)OC)C[C@@H]7CN(CCc8c6[nH]c6ccccc86)C[C@](O)(CC)C7)c(OC)cc5N(C)[C@@H]14)[C@@H]32
T/C (P388 [3]): 261%
LTS (P388 [4]): 1
IC50 (L1210): 14.3 nM

CCOP(=O)(OCC)[C@@H](NC(=O)[C@@]1(O)[C@H](O)[C@]2(CC)C=CCN3CC[C@@]4(c5cc([C@@]6(C(=O)OC)C[C@@H]7CN(CCc8c6[nH]c6ccccc86)C[C@](O)(CC)C7)c(OC)cc5N(C)[C@@H]14)[C@@H]32)C(C)C
IC50 (Tubulin): 400 nM
IC50 (L1210): 0.43 nM
T/C (P388 [5]): 168%
LTS (P388 [6]): 8

CCOP(=O)(OCC)[C@H](Cc1c[nH]c2ccccc12)NC(=O)[C@@]1(O)[C@H](O)[C@]2(CC)C=CCN3CC[C@@]4(c5cc([C@@]6(C(=O)OC)C[C@@H]7CN(CCc8c6[nH]c6ccccc86)C[C@](O)(CC)C7)c(OC)cc5N(C)[C@@H]14)[C@@H]32
IC50 (Tubulin): 100 nM
IC50 (L1210): 64.7 nM
T/C (P388 [1]): 188%
LTS (P388 [2]): 0

CCCCCC(NC(=O)[C@@]1(O)[C@H](O)[C@]2(CC)C=CCN3CC[C@@]4(c5cc([C@@]6(C(=O)OC)C[C@@H]7CN(CCc8c6[nH]c6ccccc86)C[C@](O)(CC)C7)c(OC)cc5N(C)[C@@H]14)[C@@H]32)P(=O)(OCC)OCC (mixture of isomers)
T/C (P388 [7]): 203%
IC50 (Tubulin): 20 nM
IC50 (L1210): 3.97 nM
LTS (P388 [8]): 0

CCOP(=O)(OCC)[C@@H](C)NC(=O)[C@@]1(O)[C@H](O)[C@]2(CC)C=CCN3CC[C@@]4(c5cc([C@@]6(C(=O)OC)C[C@@H]7CN(CCc8c6[nH]c6ccccc86)C[C@](O)(CC)C7)c(OC)cc5N(C)[C@@H]14)[C@@H]32
LTS (P388 [9]): 0
IC50 (Tubulin): 80 nM
IC50 (L1210): 37 nM
T/C (P388 [10]): 145%

C=CC[C@@H](NC(=O)[C@@]1(O)[C@H](O)[C@]2(CC)C=CCN3CC[C@@]4(c5cc([C@@]6(C(=O)OC)C[C@@H]7CN(CCc8c6[nH]c6ccccc86)C[C@](O)(CC)C7)c(OC)cc5N(C)[C@@H]14)[C@@H]32)P(=O)(OCC)OCC
T/C (P388 [11]): 195%
IC50 (L1210): 26.4 nM
LTS (P388 [12]): 0

CCOC(=O)C(Cc1c[nH]c2ccccc12)NC(=O)[C@@]1(O)[C@H](O)[C@]2(CC)C=CCN3CC[C@@]4(c5cc([C@@]6(C(=O)OC)C[C@@H]7CN(CCc8c6[nH]c6ccccc86)C[C@](O)(CC)C7)c(OC)cc5N(C)[C@@H]14)[C@@H]32 (some centres undefined) [VINTRYPOL]
LTS (P388 [13]): 2
IC50 (Tubulin): 200 nM
T/C (P388 [14]): 150%

C=CC[C@H](NC(=O)[C@@]1(O)[C@H](O)[C@]2(CC)C=CCN3CC[C@@]4(c5cc([C@@]6(C(=O)OC)C[C@@H]7CN(CCc8c6[nH]c6ccccc86)C[C@](O)(CC)C7)c(OC)cc5N(C)[C@@H]14)[C@@H]32)P(=O)(OCC)OCC
IC50 (L1210): 1.29 nM
T/C (P388 [10]): 294%
LTS (P388 [15]): 0

CCOP(=O)(OCC)C(NC(=O)[C@@]1(O)[C@H](O)[C@]2(CC)C=CCN3CC[C@@]4(c5cc([C@@]6(C(=O)OC)C[C@@H]7CN(CCc8c6[nH]c6ccccc86)C[C@](O)(CC)C7)c(OC)cc5N(C)[C@@H]14)[C@@H]32)C(C)C (mixture of isomers)
T/C (P388 [16]): 160%
IC50 (Tubulin): 300 nM
IC50 (L1210): 0.64 nM
LTS (P388 [17]): 11

CCOP(=O)(OCC)C(C)NC(=O)[C@@]1(O)[C@H](O)[C@]2(CC)C=CCN3CC[C@@]4(c5cc([C@@]6(C(=O)OC)C[C@@H]7CN(CCc8c6[nH]c6ccccc86)C[C@](O)(CC)C7)c(OC)cc5N(C)[C@@H]14)[C@@H]32 (mixture of isomers)
IC50 (Tubulin): 100 nM
IC50 (L1210): 2.5 nM
LTS (P388 [18]): 7
T/C (P388 [19]): 151%

CCOP(=O)(CNC(=O)[C@@]1(O)[C@H](O)[C@]2(CC)C=CCN3CC[C@@]4(c5cc([C@@]6(C(=O)OC)C[C@@H]7CN(CCc8c6[nH]c6ccccc86)C[C@](O)(CC)C7)c(OC)cc5N(C)[C@@H]14)[C@@H]32)OCC
T/C (P388 [7]): 230%
IC50 (Tubulin): 300 nM
IC50 (L1210): 17.8 nM
LTS (P388 [8]): 1

CCOC(=O)CC(NC(=O)[C@@]1(O)[C@H](O)[C@]2(CC)C=CCN3CC[C@@]4(c5cc([C@@]6(C(=O)OC)C[C@@H]7CN(CCc8c6[nH]c6ccccc86)C[C@](O)(CC)C7)c(OC)cc5N(C)[C@@H]14)[C@@H]32)P(=O)(OCC)OCC (mixture of isomers)
T/C (P388 [7]): 122%
IC50 (Tubulin): 300 nM
IC50 (L1210): 2.77 nM
LTS (P388 [8]): 0

CC[C@]1(O)C[C@H]2CN(CCc3c([nH]c4ccccc34)[C@@](C(=O)OC)(c3cc4c(cc3OC)N(C=O)[C@H]3[C@@](O)(C(=O)OC)[C@H](OC(C)=O)[C@]5(CC)C=CCN6CC[C@]43[C@@H]65)C2)C1 [VINCRISTINE]
IC50 (Tubulin): 500 nM
IC50 (L1210): 4.85 nM
T/C (P388 [20]): 165%
LTS (P388 [21]): 0

CCOP(=O)(OCC)[C@H](NC(=O)[C@@]1(O)[C@H](O)[C@]2(CC)C=CCN3CC[C@@]4(c5cc([C@@]6(C(=O)OC)C[C@@H]7CN(CCc8c6[nH]c6ccccc86)C[C@](O)(CC)C7)c(OC)cc5N(C)[C@@H]14)[C@@H]32)C(C)C
T/C (P388 [7]): 135%
IC50 (Tubulin): 800 nM
IC50 (L1210): 10.9 nM
LTS (P388 [8]): 0

CCOP(=O)(OCC)C(Cc1ccccc1)NC(=O)[C@@]1(O)[C@H](O)[C@]2(CC)C=CCN3CC[C@@]4(c5cc([C@@]6(C(=O)OC)C[C@@H]7CN(CCc8c6[nH]c6ccccc86)C[C@](O)(CC)C7)c(OC)cc5N(C)[C@@H]14)[C@@H]32 (mixture of isomers)
LTS (P388 [22]): 0
T/C (P388 [23]): 149%
IC50 (Tubulin): 70 nM
IC50 (L1210): 46 nM

C=CCC(NC(=O)[C@@]1(O)[C@H](O)[C@]2(CC)C=CCN3CC[C@@]4(c5cc([C@@]6(C(=O)OC)C[C@@H]7CN(CCc8c6[nH]c6ccccc86)C[C@](O)(CC)C7)c(OC)cc5N(C)[C@@H]14)[C@@H]32)P(=O)(OCC)OCC (some centres undefined)
LTS (P388 [24]): 2
T/C (P388 [25]): 234%
IC50 (Tubulin): 300 nM
IC50 (L1210): 3.7 nM
